Results published in ChEMBL document CHEMBL4049426, “Identification of the Clinical Candidate (R)-(1-(4-Fluorophenyl)-6-((1-methyl-1H-pyrazol-4-yl)sulfonyl)-4,4a,5,6,7,8-hexahydro-1H-pyrazolo[3,4-g]isoquinolin-4a-yl)(4-(trifluoromethyl)pyridin-2-yl)methanone (CORT125134): A Selective Glucocorticoid Receptor (GR) Antagonist” (J Med Chem, 2017).

Experiments:
Glucocorticoid receptor [1] = target: T1, Glucocorticoid receptor (Homo sapiens, UniProt P04150); assay: Displacement of fluormone GS Red from human glucocorticoid receptor after 4 hrs by fluorescence polarization assay
T1 sequence (P04150 whole entry): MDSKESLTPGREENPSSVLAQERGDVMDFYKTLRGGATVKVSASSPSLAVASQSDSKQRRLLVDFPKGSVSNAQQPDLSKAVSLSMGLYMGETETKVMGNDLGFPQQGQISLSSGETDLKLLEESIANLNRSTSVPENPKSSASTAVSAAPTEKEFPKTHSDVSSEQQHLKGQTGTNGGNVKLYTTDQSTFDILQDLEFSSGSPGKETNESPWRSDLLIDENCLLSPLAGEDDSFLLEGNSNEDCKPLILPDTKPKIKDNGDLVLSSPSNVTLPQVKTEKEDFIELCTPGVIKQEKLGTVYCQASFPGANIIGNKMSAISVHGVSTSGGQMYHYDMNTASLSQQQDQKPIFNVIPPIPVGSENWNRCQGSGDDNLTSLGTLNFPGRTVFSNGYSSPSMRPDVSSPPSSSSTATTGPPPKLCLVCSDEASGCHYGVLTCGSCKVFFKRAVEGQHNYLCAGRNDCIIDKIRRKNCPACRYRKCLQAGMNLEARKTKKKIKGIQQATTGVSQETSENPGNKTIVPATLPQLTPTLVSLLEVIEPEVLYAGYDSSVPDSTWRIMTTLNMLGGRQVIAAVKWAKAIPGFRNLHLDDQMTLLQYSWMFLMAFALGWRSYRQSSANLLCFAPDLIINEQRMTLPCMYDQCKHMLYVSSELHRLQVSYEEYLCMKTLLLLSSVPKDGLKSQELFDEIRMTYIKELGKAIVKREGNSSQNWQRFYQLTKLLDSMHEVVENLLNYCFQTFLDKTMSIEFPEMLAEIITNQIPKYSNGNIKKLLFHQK

Glucocorticoid receptor [2] = target: T1, Glucocorticoid receptor; assay: Antagonist activity at glucocorticoid receptor in human HepG2 cells assessed as inhibition of dexamethasone-induced tyrosine amino transferase activity preincubated for 30 mins followed by dexamethasone addition measured after 20 hrs; type: cell-based
[3] = Cmax in Sprague-Dawley CD-1 rat plasma at 3 mg/kg, po administered as cassette dose via gavage measured up to 24 hrs by LC/MS analysis; type: ADME, organism-based; set-up: dose 3 mg/kg, route oral
Outline: (§1)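 Three male Sprague Dawley CD-1 rats (220-250g) with jugular vein catheters; three test compounds plus a reference dosed together by oral gavage, 3mg/kg each, in DMSO:0.5% methylcellulose 10:90 (0.6mg/mL per compound), 5mL/kg. Plasma sampled pre-dose and at 0.25, 0.5, 1, 2, 4, 6, 8, 24 h; LC/MS.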

[4] = AUC in Sprague-Dawley CD-1 rat plasma at 3 mg/kg, po administered as cassette dose via gavage measured up to 24 hrs by LC/MS analysis; type: ADME, organism-based; set-up: time < 24 hr, dose 3 mg/kg, route oral; outline: as §1

## Cc1cnc(C(=O)[C@]23Cc4cnn(-c5ccc(F)cc5)c4C=C2CCN(S(=O)(=O)c2cccc(C(F)(F)F)c2)C3)s1
Glucocorticoid receptor [1]
  Ki: 0.29 nM
Glucocorticoid receptor [2]
  Ki: 10 nM

## Cn1ccc(S(=O)(=O)N2CC[C@H]3Cc4c(cnn4-c4ccc(F)cc4)C[C@]3(C(=O)c3cc(C(F)(F)F)ccn3)C2)n1
Glucocorticoid receptor [2]
  Ki: 24 nM

## O=C(c1ccccn1)[C@]12Cc3cnn(-c4ccc(F)cc4)c3C=C1CCN(S(=O)(=O)c1cc(F)cc(F)c1)C2
Glucocorticoid receptor [1]
  Ki: 0.12 nM
Glucocorticoid receptor [2]
  Ki: 9.2 nM
[3]
  Cmax: 72 ng/mL
[4]
  AUC at 24 h: 143 ng·h/mL

## O=C(c1ccccn1)[C@]12Cc3cnn(-c4ccc(F)cc4)c3C[C@@H]1CCN(S(=O)(=O)c1cccc(C(F)(F)F)c1)C2
Glucocorticoid receptor [2]
  Ki: 44 nM

## O=C(c1ccccn1)[C@]12Cc3cnn(-c4ccc(F)cc4)c3C=C1CCN(S(=O)(=O)c1ccc(C(F)(F)F)c(F)c1)C2
[3]
  Cmax: 125 ng/mL
[4]
  AUC at 24 h: 726 ng·h/mL

## Cc1cccc(S(=O)(=O)N2CCC3=Cc4c(cnn4-c4ccc(F)cc4)C[C@]3(C(=O)c3ccccn3)C2)c1
[3]
  Cmax: 31 ng/mL
[4]
  AUC at 24 h: 83 ng·h/mL

## Cc1csc(C(=O)[C@]23Cc4cnn(-c5ccc(F)cc5)c4C=C2CCN(S(=O)(=O)c2cccc(C(F)(F)F)c2)C3)n1
Glucocorticoid receptor [1]
  Ki: 0.88 nM
Glucocorticoid receptor [2]
  Ki: 63 nM

## Cn1cc(S(=O)(=O)N2CCC3=Cc4c(cnn4-c4ccc(F)cc4)C[C@]3(C(=O)c3ccccn3)C2)cn1
Glucocorticoid receptor [2]
  Ki: 28 nM
[3]
  Cmax: 150 ng/mL
[4]
  AUC at 24 h: 780 ng·h/mL

## Cn1cc(S(=O)(=O)N2CC[C@H]3Cc4c(cnn4-c4ccc(F)cc4)C[C@]3(C(=O)c3cc(C(F)(F)F)ccn3)C2)cn1
Glucocorticoid receptor [2]
  Ki: 34 nM

## Cc1c(S(=O)(=O)N2CCC3=Cc4c(cnn4-c4ccc(F)cc4)C[C@]3(C(=O)c3cc(C(F)(F)F)ccn3)C2)cnn1C
Glucocorticoid receptor [2]
  Ki: 12 nM
[3]
  Cmax: 110 ng/mL
[4]
  AUC at 24 h: 283 ng·h/mL

## Cc1ccnc(C(=O)[C@]23Cc4cnn(-c5ccc(F)cc5)c4C=C2CCN(S(=O)(=O)c2cccc(C#N)c2)C3)c1
Glucocorticoid receptor [1]
  Ki: 0.15 nM
Glucocorticoid receptor [2]
  Ki: 4.5 nM
[3]
  Cmax: 70 ng/mL
[4]
  AUC at 24 h: 217 ng·h/mL

## Cc1cccc(S(=O)(=O)N2CCC3=Cc4c(cnn4-c4ccc(F)cc4)C[C@]3(C(=O)c3cc(C)ccn3)C2)c1
Glucocorticoid receptor [1]
  Ki: 0.08 nM
Glucocorticoid receptor [2]
  Ki: 3.3 nM
[3]
  Cmax: 11 ng/mL
[4]
  AUC at 24 h: 44 ng·h/mL

## Cc1n[nH]c(C)c1S(=O)(=O)N1CCC2=Cc3c(cnn3-c3ccc(F)cc3)C[C@]2(C(=O)c2cc(C(F)(F)F)ccn2)C1
Glucocorticoid receptor [2]
  Ki: 69 nM

## Cc1ccnc(C(=O)[C@]23Cc4cnn(-c5ccc(F)cc5)c4C=C2CCN(S(=O)(=O)c2ccc(F)c(F)c2)C3)c1
Glucocorticoid receptor [1]
  Ki: 0.14 nM
Glucocorticoid receptor [2]
  Ki: 5.7 nM
[3]
  Cmax: 113 ng/mL
[4]
  AUC at 24 h: 421 ng·h/mL

## CCn1nccc1S(=O)(=O)N1CC[C@H]2Cc3c(cnn3-c3ccc(F)cc3)C[C@]2(C(=O)c2cc(C(F)(F)F)ccn2)C1
Glucocorticoid receptor [2]
  Ki: 68 nM

## Cc1cccc(S(=O)(=O)N2CCC3=Cc4c(cnn4-c4ccc(F)cc4)C[C@]3(C(=O)c3cccc(C)n3)C2)c1
Glucocorticoid receptor [1]
  Ki: 0.2 nM
Glucocorticoid receptor [2]
  Ki: 14 nM

## O=C(c1nccs1)[C@]12Cc3cnn(-c4ccc(F)cc4)c3C=C1CCN(S(=O)(=O)c1cccc(C(F)(F)F)c1)C2
Glucocorticoid receptor [1]
  Ki: 0.48 nM
Glucocorticoid receptor [2]
  Ki: 17 nM
[3]
  Cmax: 103 ng/mL
[4]
  AUC at 24 h: 446 ng·h/mL

## O=C(c1ccccn1)[C@]12Cc3cnn(-c4ccc(F)cc4)c3C=C1CCN(S(=O)(=O)c1ccc(C(F)(F)F)cc1)C2 [DAZUCORILANT]
Glucocorticoid receptor [2]
  Ki: 12 nM

## Cc1ccnc(C(=O)[C@]23Cc4cnn(-c5ccc(F)cc5)c4C=C2CCN(S(=O)(=O)c2cc(F)cc(F)c2)C3)c1
Glucocorticoid receptor [1]
  Ki: 0.14 nM
Glucocorticoid receptor [2]
  Ki: 4.3 nM

## O=C(c1nccs1)[C@]12Cc3cnn(-c4ccc(F)cc4)c3C=C1CCN(S(=O)(=O)c1ccc(Cl)c(Cl)c1)C2
Glucocorticoid receptor [1]
  Ki: 0.59 nM
Glucocorticoid receptor [2]
  Ki: 16 nM
[3]
  Cmax: 197 ng/mL
[4]
  AUC at 24 h: 1220 ng·h/mL
